Assay [1] addresses T1, Renin (Homo sapiens, UniProt P00797).
T1 sequence (P00797 whole entry): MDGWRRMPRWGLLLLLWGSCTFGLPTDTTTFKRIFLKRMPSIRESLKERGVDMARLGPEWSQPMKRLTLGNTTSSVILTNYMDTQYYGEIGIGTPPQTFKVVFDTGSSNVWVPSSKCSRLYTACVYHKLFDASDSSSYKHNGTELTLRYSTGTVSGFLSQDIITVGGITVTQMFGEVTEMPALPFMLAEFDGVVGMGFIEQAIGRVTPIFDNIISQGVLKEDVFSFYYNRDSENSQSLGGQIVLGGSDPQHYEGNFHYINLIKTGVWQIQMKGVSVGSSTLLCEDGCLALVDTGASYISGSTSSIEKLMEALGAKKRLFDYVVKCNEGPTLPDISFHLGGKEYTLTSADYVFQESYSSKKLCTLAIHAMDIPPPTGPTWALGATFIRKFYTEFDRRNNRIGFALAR
In words: In vitro inhibition of human plasma renin. The assay is classed as cell-free. An outline of the steps:
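Renin activity was measured in human plasma at pH 7.4, and the result is reported as IC50 in nM.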

In assay [2] the target is T1, Renin. In words: In vitro inhibition of purified human renal renin. The essentials:
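The enzyme was human renal renin, purified and tested at pH 6.0. The read-out is IC50 in nM.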

The target of assay [3] is T2, Cathepsin D (Bos taurus) (UniProt P80209).
T2 sequence (whole entry): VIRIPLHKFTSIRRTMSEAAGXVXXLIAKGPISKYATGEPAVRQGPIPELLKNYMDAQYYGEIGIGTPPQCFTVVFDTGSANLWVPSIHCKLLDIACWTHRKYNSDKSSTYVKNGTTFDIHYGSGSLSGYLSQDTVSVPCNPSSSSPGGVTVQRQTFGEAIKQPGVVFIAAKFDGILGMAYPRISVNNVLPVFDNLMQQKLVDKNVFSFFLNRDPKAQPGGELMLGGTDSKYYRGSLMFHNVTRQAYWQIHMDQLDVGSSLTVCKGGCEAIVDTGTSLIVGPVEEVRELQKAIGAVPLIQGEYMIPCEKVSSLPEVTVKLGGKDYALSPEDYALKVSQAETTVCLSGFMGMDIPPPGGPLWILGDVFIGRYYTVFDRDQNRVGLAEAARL
In words: Percent inhibition against bovine cathepsin D at a concentration of 1 x 10 e-5 M and pH 3.

The target in assay [4] is Pepsin A (Sus scrofa) (UniProt P00791). In words: Percent inhibition against porcine pepsin at a concentration of 1 x 10 e-5 M and pH 2.
Pepsin A (Sus scrofa), sequence (P00791 60-385 limits assumed): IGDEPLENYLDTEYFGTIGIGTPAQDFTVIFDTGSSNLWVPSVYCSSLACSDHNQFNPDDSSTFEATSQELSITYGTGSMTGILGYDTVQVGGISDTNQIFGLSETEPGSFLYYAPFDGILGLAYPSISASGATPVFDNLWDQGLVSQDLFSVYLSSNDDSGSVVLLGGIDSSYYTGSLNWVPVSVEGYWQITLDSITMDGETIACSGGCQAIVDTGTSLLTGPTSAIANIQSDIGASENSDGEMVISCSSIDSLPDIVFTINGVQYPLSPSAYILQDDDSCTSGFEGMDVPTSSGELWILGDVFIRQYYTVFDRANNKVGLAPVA
The target of assay [5] is T2, Cathepsin D (Bos taurus). In words: Percent inhibition against bovine Cathepsin D at a concentration of 1 x 10 e-5 M and pH 3.

Each structure is given as a SMILES string. pIC50: −log10 of the molar value.

On to `CC(C)CN1C[C@@H]([C@H](O)[C@H](CC2CCCCC2)NC(=O)[C@H](Cc2cnc[nH]2)NC(=O)[C@H](Cc2ccccc2)NC(=O)OC(C)(C)C)OC1=O`, for which the pIC50 in assay [1] is 7.68; in assay [2], 8.52.
The like results for `CC(C)(C)OC(=O)N[C@@H](Cc1ccccc1)C(=O)N[C@@H](Cc1cnc[nH]1)C(=O)N[C@@H](CC1CCCCC1)[C@@H](O)[C@@H](O)CNC=O` were, in that order, 7.20 and 8.10.
The like results for `CON1C[C@@H]([C@H](O)[C@H](CC2CCCCC2)NC(=O)[C@H](Cc2cnc[nH]2)NC(=O)[C@H](Cc2ccccc2)NC(=O)OC(C)(C)C)OC1=O` were, in that order, 8.04 and 9.05.
Turning to `CCN1C[C@@H]([C@H](O)[C@H](CC2CCCCC2)NC(=O)[C@H](Cc2c[nH]cn2)NC(=O)[C@H](Cc2ccccc2)NC(=O)OC(C)(C)C)OC1=O`, the results for the inhibition in assay [3] and in assay [4] were 21% and 0%, respectively.
Take `CC(C)(C)OC(=O)N[C@@H](Cc1ccccc1)C(=O)N[C@@H](Cc1c[nH]cn1)C(=O)N[C@@H](CC1CCCCC1)[C@@H](O)[C@@H]1CN(CCO)C(=O)O1`: the figures for the pIC50 in assay [1] and in assay [2] were 8.13 and 9.15, respectively.
As for `CN1C[C@@H]([C@H](O)[C@H](CC2CCCCC2)NC(=O)[C@H](Cc2c[nH]cn2)NC(=O)[C@H](Cc2ccccc2)NC(=O)OC(C)(C)C)OC1=O`, the negative logarithm of the IC50 (pIC50) in assay [1] was 8.06; in assay [2], 8.85.
Turning to `CON1C[C@@H]([C@H](O)[C@H](CC2CCCCC2)NC(=O)[C@H](Cc2c[nH]cn2)NC(=O)[C@H](Cc2ccccc2)NC(=O)OC(C)(C)C)OC1=O`, the inhibition in assay [3] and in assay [4] was 0% each time.
As for `CCN1C[C@@H]([C@H](O)[C@H](CC2CCCCC2)NC(=O)[C@H](Cc2cnc[nH]2)NC(=O)[C@H](Cc2ccccc2)NC(=O)OC(C)(C)C)OC1=O`, the negative-log IC50 (pIC50) is 8.55 in assay [1] and 9.20 in assay [2].
As for `CC(C)(C)OC(=O)N[C@@H](Cc1ccccc1)C(=O)N[C@@H](Cc1cnc[nH]1)C(=O)N[C@@H](CC1CCCCC1)[C@@H](O)[C@@H]1CNC(=O)O1`, the pIC50 was 7.60 in assay [1] and 8.33 in assay [2].
The corresponding values for `C[C@H]1C[C@@H]([C@H](O)[C@H](CC2CCCCC2)NC(=O)[C@H](Cc2c[nH]cn2)NC(=O)[C@H](Cc2ccccc2)NC(=O)OC(C)(C)C)OC1=O` are 8.64 and 9.49.
The corresponding values for `CCN1C[C@@H]([C@H](O)[C@H](CC2CCCCC2)NC(=O)[C@H](Cc2cnc[nH]2)NC(=O)[C@H](Cc2ccccc2)NC(=O)OC(C)(C)C)NS1(=O)=O` are 7.89 and 8.85.
The corresponding values for `CC(C)ON1C[C@@H]([C@H](O)[C@H](CC2CCCCC2)NC(=O)[C@H](Cc2c[nH]cn2)NC(=O)[C@H](Cc2ccccc2)NC(=O)OC(C)(C)C)OC1=O` are 7.59 and 8.85.
In turn, `CC(C)(C)OC(=O)N[C@@H](Cc1ccccc1)C(=O)N[C@@H](Cc1cnc[nH]1)C(=O)N[C@@H](CC1CCCCC1)[C@@H](O)[C@@H](O)CN=[N+]=[N-]` had a negative-log IC50 (pIC50) in assay [1] of 8.05.
Consider `C=C1C[C@@H]([C@H](O)[C@H](CC2CCCCC2)NC(=O)[C@H](Cc2c[nH]cn2)NC(=O)[C@H](Cc2ccccc2)NC(=O)OC(C)(C)C)OC1=O`, for which the pIC50 was 7.68 in assay [1] and 9.15 in assay [2].
Take `CCON1C[C@@H]([C@H](O)[C@H](CC2CCCCC2)NC(=O)[C@H](Cc2cnc[nH]2)NC(=O)[C@H](Cc2ccccc2)NC(=O)OC(C)(C)C)OC1=O`: the pIC50 in assay [1] is 7.77; in assay [2], 8.89.
For `CON1CC([C@H](O)[C@@H](CC2CCCCC2)NC(=O)[C@H](Cc2c[nH]cn2)NC(=O)[C@H](Cc2ccccc2)NC(=O)OC(C)(C)C)OC1=O` (single isomer, unassigned), the pIC50 in assay [2] is 7.37.
On to `CC(C)C[C@H](O)[C@H](O)[C@H](CC1CCCCC1)NC(=O)[C@H](Cc1c[nH]cn1)NC(=O)[C@H](Cc1ccccc1)NC(=O)OC(C)(C)C`, for which the inhibition in assay [5] and in assay [4] was 0% each time.
In the case of `CC(C)N1C[C@@H]([C@H](O)[C@H](CC2CCCCC2)NC(=O)[C@H](Cc2cnc[nH]2)NC(=O)[C@H](Cc2ccccc2)NC(=O)OC(C)(C)C)OC1=O`, the results for the negative logarithm of the IC50 (pIC50) in assay [1] and in assay [2] were 8.09 and 9.08, respectively.
In the case of `CC(C)(C)OC(=O)N[C@@H](Cc1ccccc1)C(=O)N[C@@H](Cc1cnc[nH]1)C(=O)N[C@@H](CC1CCCCC1)[C@@H](O)[C@@H]1CC(C)(C)C(=O)O1`, the negative logarithm of the IC50 (pIC50) is 8.55 in assay [1] and 9.05 in assay [2].
The corresponding values for `CCN1C[C@@H]([C@H](O)[C@H](CC2CCCCC2)NC(=O)[C@H](Cc2cnc[nH]2)NC(=O)[C@H](Cc2ccccc2)NC(=O)OC(C)(C)C)NC1=O` are 7.96 and 8.92.
For `CCCN1C[C@@H]([C@H](O)[C@H](CC2CCCCC2)NC(=O)[C@H](Cc2cnc[nH]2)NC(=O)[C@H](Cc2ccccc2)NC(=O)OC(C)(C)C)OC1=O`, the negative logarithm of the IC50 (pIC50) is 7.92 in assay [1] and 9.00 in assay [2].
Take `CC(C)(C)OC(=O)N[C@@H](Cc1ccccc1)C(=O)N[C@@H](Cc1c[nH]cn1)C(=O)N[C@@H](CC1CCCCC1)[C@@H](O)[C@@H](O)CN=[N+]=[N-]`: the inhibition in assay [5] and in assay [4] was 0% throughout.
In the case of `CC(C)(C)OC(=O)N[C@@H](Cc1ccccc1)C(=O)N[C@@H](Cc1c[nH]cn1)C(=O)N[C@@H](CC1CCCCC1)[C@@H](O)[C@@H]1CCNC(=O)O1`, the figures for the pIC50 in assay [1] and in assay [2] were 7.54 and 8.51, respectively.
`C[C@@H]1CO[C@H]([C@H](O)[C@H](CC2CCCCC2)NC(=O)[C@H](Cc2c[nH]cn2)NC(=O)[C@H](Cc2ccccc2)NC(=O)OC(C)(C)C)C1`: the values for the inhibition in assay [5] and in assay [4] were 9% and 2%, respectively. In addition, the negative logarithm of the IC50 (pIC50) in assay [1] was 8.52; in assay [2], 8.92.

A word on the pIC50: it is −log10 of the IC50, conventionally taken in molar units. Low readings indicate a large IC50, high ones a small IC50. One may read the inhibition as the change of the read-out against control, counted positive when it falls. A low value points to little suppression.

For the origin of these results see ChEMBL document CHEMBL1124786, “Potent, low molecular weight renin inhibitors containing a C-terminal heterocycle: hydrogen bonding at the active site” (J Med Chem, 1990).
